Columns and labels:
[1] = Half life of compound was determined in mouse plasma; format: ADME, organism-based
[2] = Half life of compound was determined in rat plasma; format: ADME, organism-based
[3] = target: Adrenergic receptor alpha-2 (Homo sapiens) (UniProt P08913+P18825+P18089); test: The dissociation equilibrium constant (pKB=-log KB) of compound was determined against the Alpha-2 adrenergic receptor; format: protein assay; settings: Oryctolagus cuniculus
[4] = target: D(1A) dopamine receptor (Rattus norvegicus, UniProt P18901); test: Affinity pKi for Dopamine receptor D1 was measured in rat cortex homogenates.; format: tissue-based
D(1A) dopamine receptor, sequence (P18901 whole entry): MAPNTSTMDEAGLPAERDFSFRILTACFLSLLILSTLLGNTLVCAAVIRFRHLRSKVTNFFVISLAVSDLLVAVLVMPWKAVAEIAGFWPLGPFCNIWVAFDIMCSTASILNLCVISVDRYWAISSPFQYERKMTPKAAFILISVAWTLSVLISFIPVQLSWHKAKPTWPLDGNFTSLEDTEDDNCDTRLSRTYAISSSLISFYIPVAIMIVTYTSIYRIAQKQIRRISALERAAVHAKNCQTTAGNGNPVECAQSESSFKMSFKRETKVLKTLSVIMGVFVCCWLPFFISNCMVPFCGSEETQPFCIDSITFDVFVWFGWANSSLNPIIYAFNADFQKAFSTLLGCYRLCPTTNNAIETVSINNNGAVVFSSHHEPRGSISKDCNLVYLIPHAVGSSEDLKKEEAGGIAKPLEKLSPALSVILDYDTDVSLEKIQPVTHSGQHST
In short: (§1)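 Competition binding with rat cortex homogenate: radioligand near its KD plus a wide range of test drug concentrations in duplicate, 30 min at 27 °C. Buffer 50 mM TRIS-HCl, 5 mM CaCl₂, 0.1% (w/v) ascorbate, 10 mM pargyline. Nonspecific binding defined with excess cold 5HT. Rapid filtration with ice-cold buffer wash, liquid scintillation count. pKi is the mean of at least three estimates.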

[5] = target: Adrenergic receptor alpha-1 (Homo sapiens) (UniProt P35348+P25100+P35368); test: The dissociation equilibrium constant (pKB=-log KB) of compound was determined against the Alpha-1 adrenergic receptor in the rabbit thoracic aorta; format: tissue-based; settings: Oryctolagus cuniculus, target entry is the homologue from another species
In short: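 Rabbit thoracic aorta rings (3 mm) given pargyline 500 μM for 30 min and tensioned twice to 3.0 g. L-phenylephrine 10 μM checks viability and gives the reference contracture. After washout, test compound at 30 μM for 60 min, then a cumulative L-phenylephrine curve.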

[6] = target: 5-hydroxytryptamine receptor 1B (Homo sapiens) (UniProt P28222); test: Dissociation equilibrium constant against the vascular 5-hydroxytryptamine 1B like receptor in the rabbit saphenous vein; format: tissue-based; settings: Oryctolagus cuniculus, target entry is the homologue from another species
5-hydroxytryptamine receptor 1B (Homo sapiens), sequence (P28222 whole entry): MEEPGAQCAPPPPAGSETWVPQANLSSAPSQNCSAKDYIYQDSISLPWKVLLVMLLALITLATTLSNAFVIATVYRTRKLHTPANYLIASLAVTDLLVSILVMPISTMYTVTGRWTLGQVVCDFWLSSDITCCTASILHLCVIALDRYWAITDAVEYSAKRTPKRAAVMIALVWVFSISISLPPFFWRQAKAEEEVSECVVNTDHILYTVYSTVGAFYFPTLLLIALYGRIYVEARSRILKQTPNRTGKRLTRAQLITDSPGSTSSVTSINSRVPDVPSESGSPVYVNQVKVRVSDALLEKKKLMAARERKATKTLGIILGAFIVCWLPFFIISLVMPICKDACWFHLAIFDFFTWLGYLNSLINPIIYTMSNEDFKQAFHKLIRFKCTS
In short: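 Saphenous vein rings (4–5 mm) from male New Zealand white rabbits, killed with pentobarbitone 80 mg/kg iv and exsanguination, mounted on tungsten wires. Phenoxybenzamine 0.3 μM for 30 min, washed out, 1 μM 5HT viability check. Cumulative 5HT curve, then after 60 min recovery a test compound curve. Non-agonists tested as 5HT antagonists, giving apparent pKB.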

[7] = target: 5-hydroxytryptamine receptor 7 (Homo sapiens) (UniProt P34969); test: The dissociation equilibrium constant (pKB=-log KB) of compound was determined against the vascular 5-hydroxytryptamine 7 receptor in the endothelium denuded rabbit jugular vein.; settings: Oryctolagus cuniculus; target entry is the homologue from another species
5-hydroxytryptamine receptor 7 (Homo sapiens), sequence (P34969 whole entry): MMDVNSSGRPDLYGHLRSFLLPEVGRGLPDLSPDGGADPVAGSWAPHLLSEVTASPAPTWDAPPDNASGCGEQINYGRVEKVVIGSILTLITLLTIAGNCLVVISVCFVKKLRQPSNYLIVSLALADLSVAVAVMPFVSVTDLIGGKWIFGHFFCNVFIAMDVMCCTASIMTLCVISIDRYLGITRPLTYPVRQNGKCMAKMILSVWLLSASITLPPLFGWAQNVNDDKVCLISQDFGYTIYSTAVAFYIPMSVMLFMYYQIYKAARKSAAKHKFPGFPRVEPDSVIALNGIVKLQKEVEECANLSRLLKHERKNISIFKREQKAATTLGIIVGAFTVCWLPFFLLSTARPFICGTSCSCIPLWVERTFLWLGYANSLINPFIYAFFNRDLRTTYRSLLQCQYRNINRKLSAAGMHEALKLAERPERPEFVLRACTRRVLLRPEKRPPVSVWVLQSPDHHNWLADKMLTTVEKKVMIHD

[8] = target: T1, Adrenergic receptor alpha-1 (Rattus norvegicus, UniProt P15823+P23944+P43140); test: Affinity pKi for Alpha-1 adrenergic receptor was measured in rat cortex homogenates; format: tissue-based; in short: as §1
T1 sequence (P15823 whole entry): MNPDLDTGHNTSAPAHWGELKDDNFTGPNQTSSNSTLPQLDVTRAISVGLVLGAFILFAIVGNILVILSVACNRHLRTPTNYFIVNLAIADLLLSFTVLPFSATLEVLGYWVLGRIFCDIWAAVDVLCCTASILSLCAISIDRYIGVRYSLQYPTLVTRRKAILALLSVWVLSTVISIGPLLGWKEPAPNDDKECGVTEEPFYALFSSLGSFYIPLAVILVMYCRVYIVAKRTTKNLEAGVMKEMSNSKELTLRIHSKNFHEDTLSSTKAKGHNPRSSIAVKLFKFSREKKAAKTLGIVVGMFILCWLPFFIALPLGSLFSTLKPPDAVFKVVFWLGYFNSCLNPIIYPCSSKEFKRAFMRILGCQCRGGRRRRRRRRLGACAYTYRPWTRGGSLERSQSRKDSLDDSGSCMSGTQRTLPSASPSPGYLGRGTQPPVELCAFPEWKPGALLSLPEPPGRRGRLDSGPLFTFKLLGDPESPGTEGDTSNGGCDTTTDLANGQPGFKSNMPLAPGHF
T1 sequence (P23944 whole entry): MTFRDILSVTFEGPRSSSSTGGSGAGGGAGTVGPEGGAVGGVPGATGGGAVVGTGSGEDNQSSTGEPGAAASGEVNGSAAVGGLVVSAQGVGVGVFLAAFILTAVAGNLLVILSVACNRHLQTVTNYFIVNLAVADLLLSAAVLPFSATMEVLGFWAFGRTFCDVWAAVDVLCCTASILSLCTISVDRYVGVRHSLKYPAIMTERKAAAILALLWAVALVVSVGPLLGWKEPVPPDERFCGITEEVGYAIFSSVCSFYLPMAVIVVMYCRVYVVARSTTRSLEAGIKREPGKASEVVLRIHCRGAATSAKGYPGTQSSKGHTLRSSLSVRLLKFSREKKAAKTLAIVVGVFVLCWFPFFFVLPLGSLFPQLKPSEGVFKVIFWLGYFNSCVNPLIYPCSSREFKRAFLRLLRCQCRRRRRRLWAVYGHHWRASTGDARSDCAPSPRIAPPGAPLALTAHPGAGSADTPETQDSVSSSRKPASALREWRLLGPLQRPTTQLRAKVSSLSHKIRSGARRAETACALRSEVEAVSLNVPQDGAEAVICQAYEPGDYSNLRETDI
T1 sequence (P43140 whole entry): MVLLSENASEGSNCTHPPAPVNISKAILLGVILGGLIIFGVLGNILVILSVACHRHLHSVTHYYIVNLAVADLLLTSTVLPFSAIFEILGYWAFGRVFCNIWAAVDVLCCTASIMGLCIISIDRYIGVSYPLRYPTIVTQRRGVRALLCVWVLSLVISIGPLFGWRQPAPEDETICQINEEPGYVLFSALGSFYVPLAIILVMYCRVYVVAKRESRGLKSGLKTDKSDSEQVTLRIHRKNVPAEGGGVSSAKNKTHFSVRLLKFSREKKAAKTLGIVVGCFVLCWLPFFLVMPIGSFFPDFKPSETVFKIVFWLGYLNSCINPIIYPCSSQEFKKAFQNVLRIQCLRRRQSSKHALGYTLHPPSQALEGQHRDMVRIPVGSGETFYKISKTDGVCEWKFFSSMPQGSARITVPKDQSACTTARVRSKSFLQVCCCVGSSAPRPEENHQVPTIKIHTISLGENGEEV

SMILES: CCOC(=O)c1[nH]c2ccc(CCN3C(=O)CNC3=O)cc2c1CCN(C)C
- half-life [1]: 12 min
- half-life [2]: 15 min
- pKB [3]: < 5
- Ki [4]: 32.4 µM
- pKB [5]: 5.43
- pKB [6]: 7.42
- pKB [7]: 5.5
- Log Ki [8]: -4.95
